# Screening results (PubChem BioAssay)
# core dimer inh: inhibitors of HCV core protein dimerization, primary screen, biochemical, TR-FRET, high-throughput. TR-FRET GST/Flag-core106 dimerization, 1536-well. inhibition, % at 5 µM. 0.33% of 300,000 active. AID 1899, 2009;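 active means inhibition above the mean of all tested compounds plus 3 SD, set per screening campaign, cut at about 45% in these data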
#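 Test system: GST/Flag-tagged HCV core106 proteins; Medium: KF-containing HEPES buffer, pH 7.45, DTT, CHAPS, BSA; Times: compound-protein-antibody incubation 4 h at 22.5 °C; Detection: TR-FRET 671 and 617 nm emission; Benchmarks: wells lacking GST-core106 and wells with excess unlabelled core106.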
# UBC9 SUMO inh: inhibitors of in vitro SUMOylation cascade, primary screen, biochemical, HTRF, uHTS | SUMO-conjugating enzyme UBC9 (Homo sapiens), P63279 | inhibition, % at 35 µM | HTRF SUMOylation assay, SAE1/SAE2 + UBC9 | 0.36% of 290,000 active; in the data active means inhibition above about 50%, passing the limit was not always enough
# Target sequence (P63279 whole entry, looked up): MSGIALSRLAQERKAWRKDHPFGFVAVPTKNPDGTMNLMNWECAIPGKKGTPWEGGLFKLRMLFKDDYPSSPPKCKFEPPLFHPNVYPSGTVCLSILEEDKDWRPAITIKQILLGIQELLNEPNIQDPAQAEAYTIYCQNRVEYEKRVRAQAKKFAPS
# VIM-2 inh: VIM-2 metallo-beta-lactamase inhibitors, primary screen, biochemical, epi-absorbance readout, Pseudomonas aeruginosa enzyme. purified VIM-2, nitrocefin hydrolysis, epi-absorbance fluorescence. 0.89% of 290,000 active. inhibition, % at 5.6 µM;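 active means inhibition above the mean of all tested compounds plus 3 SD, cutoff set per screening run, cut at about 7.5% in these data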;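 further: red hydrolysis product quenches plate fluorescence so inhibitors raise well fluorescence; 0% = enzyme with DMSO and 100% = DMSO without enzyme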
# PHOSPHO1 inh: PubChem AID 1565; inhibition, % at 13.3 µM; 1.1% of 290,000 active; Phosphoethanolamine/phosphocholine phosphatase (Homo sapiens), Q8TCT1; recombinant PHOSPHO1, absorbance phosphatase assay; in the data active means inhibition above about 60%
# Target sequence (Q8TCT1 whole entry, looked up): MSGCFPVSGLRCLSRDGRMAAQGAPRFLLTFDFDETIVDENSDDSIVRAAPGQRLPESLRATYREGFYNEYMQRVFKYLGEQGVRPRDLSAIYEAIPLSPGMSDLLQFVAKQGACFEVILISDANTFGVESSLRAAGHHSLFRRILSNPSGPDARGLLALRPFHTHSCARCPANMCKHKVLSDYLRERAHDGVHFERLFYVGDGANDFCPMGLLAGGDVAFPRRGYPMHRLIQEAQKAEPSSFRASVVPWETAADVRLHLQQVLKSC
# IMP-1 inh: IMP-1 metallo-beta-lactamase inhibitors, primary screen, biochemical, epi-absorbance readout, Pseudomonas aeruginosa enzyme. inhibition, % at 5.6 µM. 0.45% of 290,000 active. purified IMP-1, nitrocefin hydrolysis, epi-absorbance fluorescence;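 active means inhibition above the mean plus 3 SD of all compounds in the same screening run, cut at about 4.5% in these data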;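 further: 0% = IMP-1 with DMSO and 100% = DMSO wells lacking enzyme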
#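 Assay system: purified IMP-1; Quantity: IMP-1 0.2 nM before substrate addition; Medium: HEPES buffer pH 7.1 with ZnSO4 and Brij 35; Incubation: 15 min enzyme–compound preincubation, then 25 min nitrocefin reaction, 25 °C; Signal: fluorescence quenching readout, ex 480/em 530 nm; Controls: DMSO with and without IMP-1; Repeats: singlicate testing.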
# HCV NS3 hel inh: inhibitors of HCV NS3 helicase, primary screen, biochemical, Cy5 molecular beacon fluorescence; inhibition, % at 10.9 µM; AID 1800, 2009; NS3 helicase DNA unwinding; 0.56% of 290,000 active; Hepatitis C virus NS3 helicase;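 active means inhibition above the mean of all tested compounds plus 3 SD, set per campaign, cut at about 35% in these data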;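 further: 0% = DMSO wells and 100% = thioflavine S control wells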
#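 System: HCV NS3 helicase fragment; control set: DMSO and thioflavine S; technique: Cy5 fluorescence at 0 and 60 min, beacon hairpin quenching; reagent: beacon DNA duplex substrate plus ATP; replicates: singlicate; schedule: 1 h reaction at 25 °C, ATP-initiated; medium: MOPS buffer pH 6.5 with MgCl2, DTT, Tween20, BSA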
# The depositor's hits bear a star; . = not tested or not shown. Shown are actives, neighbours in structure and some others; about 3.1% of the full set was active somewhere.
SMILES,core dimer inh,UBC9 SUMO inh,VIM-2 inh,PHOSPHO1 inh,IMP-1 inh,HCV NS3 hel inh
Nc1nc(-c2cccs2)c(-c2cccs2)s1,6.2,7.0,-2.4,27.0,16.1*,12.2
COc1cccc(NC(=O)Cn2c3ccc(F)cc3c3nc4n(c(=O)c32)CCCS4)c1,21.7,.,1.2,52.6,6.5*,-16.4
Cc1ccc(CNC(=O)COC(=O)c2ccc(S(=O)(=O)N(C)C)cc2)cc1,-1.3,12.7,-2.5,20.1,-3.7,-2.9
Cc1ccccc1Nc1nc(-c2sc(NC(=O)c3ccco3)nc2C)cs1,1.2,-1.1,-4.4,65.6*,-2.0,-6.2
Cc1cc(-c2n[nH]c(=S)n2Cc2ccco2)nn1C,-8.3,6.2,-0.8,-29.4,-3.1,-4.1
CCOC(=O)COc1cc(OCC(=O)OCC)c2c3c(c(=O)oc2c1)CCCC3,.,-0.8,9.4*,23.9,-2.2,-10.2
O=C1CCCN1CCCNS(=O)(=O)c1ccc(F)cc1F,2.0,16.9,-1.0,15.9,-1.3,-6.8
Cc1ccc(-c2nnc(CN3CCCCC3C)o2)cc1 (stereo unspecified),4.4,11.6,-2.3,14.1,-1.9,-14.1
O=C(CN1CCOCC1)N/N=C/c1ccccc1,4.4,15.9,1.0,60.0*,-1.1,6.3
CSc1nc(SCCO)c2sc3nc(-c4ccco4)c4c(c3c2n1)CC(C)(C)OC4,.,39.1,2.7,76.4*,3.6,31.3
CCCCn1c(SCC(=O)Nc2cc(C)on2)nc2ccccc2c1=O,73.2*,6.4,-2.0,-6.9,-1.0,3.2
NC(=S)N/N=C/c1ccc(-c2cc(Cl)cc(Cl)c2)o1,-6.0,0.2,-5.1,-12.2,-5.7,5.5
O=C(NCc1ccccc1Cl)C(=O)c1cn(CC(=O)N2CCOCC2)c2ccccc12,-1.5,16.5,-1.4,6.3,-2.0,-11.2
Cc1cc2nc(CCN(Cc3cccnc3)C(=S)Nc3ccccc3)[nH]c2cc1C,-1.9,-3.4,0.8,92.5*,-1.5,-1.0
CCOC(=O)CNC(=O)CSc1nc2nc(C)c(Br)cc2[nH]1,-4.1,9.2,-0.7,73.8*,-4.8,-0.8
COc1cccc(C(=O)N2CCN(Cc3ccccc3Br)CC2)c1,-1.5,-2.3,0.6,49.9,7.4*,2.4
O=C(CCC(=O)NCCCc1ccccc1)NCCCc1ccccc1,-6.2,18.2,-2.0,-22.1,-4.2,0.3
CCc1ccc2oc(C(=O)NCC(c3ccc(OC)cc3)N3CCCCC3)c(C)c2c1 (stereo unspecified),-15.7,.,-4.0,41.2,-2.9,-73.3
CCOC(=O)C1CCN(CCC(=O)Nc2ccc(C)c(C)c2)CC1,0.9,-5.8,-1.1,8.0,1.3,1.5
Cc1ccc(-n2nc3c(=O)n(CC(=O)NCc4ccccn4)nc(C)c3c2C)cc1,-2.2,2.5,-2.3,32.9,-3.0,9.1
Cc1ccc(NC2=C/C(=N/S(=O)(=O)c3cccs3)c3ccccc3C2=O)cc1C,-12.8,-1.9,-0.3,18.6,-2.8,-8.8
CCn1c(-c2cc(-c3ccccc3OC)nc3ccccc23)n[nH]c1=S,10.5,12.6,-2.8,13.3,-2.6,-2.2
Cc1cc(C)cc(-n2c(N)c(C(=O)Nc3c(C)n(C)n(-c4ccccc4)c3=O)c3nc4ccccc4nc32)c1,2.7,-3.3,-2.4,1.1,-3.0,12.7
CCC(Cc1ccccc1)NC(=O)C1=C(C)C(=O)OC12CCC(C)CC2 (stereo unspecified),2.0,2.9,-2.8,-11.8,-3.1,0.3
Cc1ccc(-c2csc(NC(=O)c3ccno3)n2)cc1,61.9*,4.7,-4.5,28.6,-1.0,7.0
SMILES,core dimer inh,UBC9 SUMO inh,VIM-2 inh,PHOSPHO1 inh,IMP-1 inh,HCV NS3 hel inh
O=C(COc1ccc2c3c(c(=O)oc2c1)CCCC3)NCc1cccnc1,-2.7,12.6,9.2*,6.3,-1.8,-2.8
O=C(O)c1ccc(S(=O)(=O)/N=C2\C=C(Nc3ccccc3F)C(=O)c3ccccc32)cc1,14.8,91.6*,-0.2,19.0,-2.9,12.6
O=C(Cc1ccccc1)NCCSCc1ccco1,-3.0,1.7,-0.8,49.5,-2.4,-1.9
Cc1c(OC(C)C(=O)NCCCN2CCOCC2)ccc2c3c(c(=O)oc12)CCCC3 (stereo unspecified),-7.9,.,10.6*,6.9,-1.1,-2.7
CCOC(=O)c1c(C)[nH]c(N=Nc2ccc(C)cc2C)c1C,-7.6,6.8,-4.2,64.8*,-4.9,3.0
Cc1cc(=O)[nH]c(N/N=C/c2ccc(OC(=O)c3cccnc3)cc2)n1,2.0,10.8,1.2,32.0,-1.3,2.2
O=S1(=O)N=C(Nc2nncs2)c2ccccc21,-0.9,19.2,-2.4,97.4*,-5.2,-7.6
CCOC(=O)c1sc2nc3c(SCCC#N)cc(C(=O)c4cc(F)ccc4O)cn3c(=O)c2c1C,50.2*,29.0,-5.0,-14.1,-2.6,17.5
Cc1nn2c(-c3ccccc3)nnc2c2ccccc12,4.3,0.7,6.5,10.9,-5.4,-3.0
NS(=O)(=O)c1cccc(NS(=O)(=O)c2ccc(/C=C/C(=O)O)cc2)c1,-0.7,-17.8,-1.8,15.0,-1.5,-22.4
CC(C)CNC(=S)NNC(=O)c1ccc(OC(F)F)cc1,-2.8,0.4,-3.6,93.8*,-3.1,1.5
O=C(NC1CCCCC1)C(c1cccs1)N(C(=O)C(F)(F)F)c1ccccc1 (stereo unspecified),1.3,1.3,-2.0,-1.2,-1.7,-6.4
Cc1ccc(N(CC(=O)NC2CCCCC2)S(=O)(=O)c2cccs2)cc1,10.9,-0.7,-5.2,27.6,-3.4,-3.1
CN(CC(=O)Nc1ccccc1Br)C(=O)c1cc(S(=O)(=O)N(C)C)ccc1N1CCCC1,3.6,.,.,.,.,.
CCC(C)NC(=O)c1ccccc1C(=O)NC(C)CC (stereo unspecified),-7.9,5.1,-0.9,8.9,6.1*,9.1
COc1ccc(CCNc2c(C)c(C)nc3ncnn23)cc1,-2.0,6.0,8.8*,42.0,-1.8,-6.8
Cc1ccc(C(=O)Cn2c(-c3ccccc3)noc2=O)cc1,5.0,1.0,-3.4,61.5*,-2.8,-22.1
Cc1ccc2nc3sc(C(=O)N4CCOCC4)c(N)c3cc2c1,-6.0,26.5,-3.1,85.6*,0.1,7.0
O=C(O[C@@H]1OC2COC(=O)c3cc(O)c(O)c(O)c3-c3c(cc(O)c(O)c3O)C(=O)O[C@@H]([C@H]1O)[C@@H]2O)c1cc(O)c(O)c(O)c1,-33.2,88.6*,-0.9,6.0,8.8*,25.3
